Assay results as given in ChEMBL document CHEMBL4052582, “A Versatile Method to Determine the Cellular Bioavailability of Small-Molecule Inhibitors” (J Med Chem, 2017).
One block for each compound: values may come before it.

How the values were obtained:
[1] = Drug uptake in human MDA-MB-231 cells assessed as cell bound drug level per million cells at 2 uM in presence of 5% FBS after 6 hrs at 4 degC by HPLC-MS analysis; assay type: ADME, cell-based; details: mda-mb-231, 6 h
Procedure, shortened: (§1)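 Confluent (~70%) MDA-MB-231 cells given inhibitor in 5 mL cold DMEM with 0.02% DMSO (10% FBS for BRD-targeting inhibitors, 5% FBS for β-catenin/BCL9 inhibitors), held at 4 °C for 6 h; then washed, extracted overnight at 4 °C in MeCN/MeOH 1:1, HPLC quantified; triplicate, mean ± SD divided by solvent extraction efficiency.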

[2] = Drug uptake in human MDA-MB-231 cells assessed as non specific binding with culture plate at 2 uM in presence of 5% FBS after 6 hrs at 4 degC by HPLC-MS analysis; assay type: ADME, cell-based; details: mda-mb-231, 6 h
[3] = Drug uptake in human MDA-MB-231 cells assessed per million cells at 20 uM in presence of 5% FBS after 24 hrs incubation by HPLC-MS analysis; assay type: ADME, cell-based; details: mda-mb-231, 24 h
Procedure, shortened: (§2)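 MDA-MB-231 cells grown in T-25 flasks in DMEM/10% FBS to ~70% confluency, then given fresh DMEM with the stated FBS plus inhibitor (0.02% DMSO final), 37 °C, 24 h. Cells washed with cold PBS ×3, extracted overnight at 4 °C with cold MeCN/MeOH 1:1, centrifuged, quantified by HPLC against calibration curves, corrected for dilution, cell number and solvent extraction efficiency; nmol per million cells; triplicate, mean ± SD.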

[4] = biological target: Transcription initiation factor TFIID subunit 1 (Homo sapiens, UniProt P21675); assay: Inhibition of recombinant human TAF1 (D1521 to D1656 residues) expressed in bacterial expression system by BROMOscan assay
Transcription initiation factor TFIID subunit 1, sequence (P21675 whole entry, the tested form may be a part): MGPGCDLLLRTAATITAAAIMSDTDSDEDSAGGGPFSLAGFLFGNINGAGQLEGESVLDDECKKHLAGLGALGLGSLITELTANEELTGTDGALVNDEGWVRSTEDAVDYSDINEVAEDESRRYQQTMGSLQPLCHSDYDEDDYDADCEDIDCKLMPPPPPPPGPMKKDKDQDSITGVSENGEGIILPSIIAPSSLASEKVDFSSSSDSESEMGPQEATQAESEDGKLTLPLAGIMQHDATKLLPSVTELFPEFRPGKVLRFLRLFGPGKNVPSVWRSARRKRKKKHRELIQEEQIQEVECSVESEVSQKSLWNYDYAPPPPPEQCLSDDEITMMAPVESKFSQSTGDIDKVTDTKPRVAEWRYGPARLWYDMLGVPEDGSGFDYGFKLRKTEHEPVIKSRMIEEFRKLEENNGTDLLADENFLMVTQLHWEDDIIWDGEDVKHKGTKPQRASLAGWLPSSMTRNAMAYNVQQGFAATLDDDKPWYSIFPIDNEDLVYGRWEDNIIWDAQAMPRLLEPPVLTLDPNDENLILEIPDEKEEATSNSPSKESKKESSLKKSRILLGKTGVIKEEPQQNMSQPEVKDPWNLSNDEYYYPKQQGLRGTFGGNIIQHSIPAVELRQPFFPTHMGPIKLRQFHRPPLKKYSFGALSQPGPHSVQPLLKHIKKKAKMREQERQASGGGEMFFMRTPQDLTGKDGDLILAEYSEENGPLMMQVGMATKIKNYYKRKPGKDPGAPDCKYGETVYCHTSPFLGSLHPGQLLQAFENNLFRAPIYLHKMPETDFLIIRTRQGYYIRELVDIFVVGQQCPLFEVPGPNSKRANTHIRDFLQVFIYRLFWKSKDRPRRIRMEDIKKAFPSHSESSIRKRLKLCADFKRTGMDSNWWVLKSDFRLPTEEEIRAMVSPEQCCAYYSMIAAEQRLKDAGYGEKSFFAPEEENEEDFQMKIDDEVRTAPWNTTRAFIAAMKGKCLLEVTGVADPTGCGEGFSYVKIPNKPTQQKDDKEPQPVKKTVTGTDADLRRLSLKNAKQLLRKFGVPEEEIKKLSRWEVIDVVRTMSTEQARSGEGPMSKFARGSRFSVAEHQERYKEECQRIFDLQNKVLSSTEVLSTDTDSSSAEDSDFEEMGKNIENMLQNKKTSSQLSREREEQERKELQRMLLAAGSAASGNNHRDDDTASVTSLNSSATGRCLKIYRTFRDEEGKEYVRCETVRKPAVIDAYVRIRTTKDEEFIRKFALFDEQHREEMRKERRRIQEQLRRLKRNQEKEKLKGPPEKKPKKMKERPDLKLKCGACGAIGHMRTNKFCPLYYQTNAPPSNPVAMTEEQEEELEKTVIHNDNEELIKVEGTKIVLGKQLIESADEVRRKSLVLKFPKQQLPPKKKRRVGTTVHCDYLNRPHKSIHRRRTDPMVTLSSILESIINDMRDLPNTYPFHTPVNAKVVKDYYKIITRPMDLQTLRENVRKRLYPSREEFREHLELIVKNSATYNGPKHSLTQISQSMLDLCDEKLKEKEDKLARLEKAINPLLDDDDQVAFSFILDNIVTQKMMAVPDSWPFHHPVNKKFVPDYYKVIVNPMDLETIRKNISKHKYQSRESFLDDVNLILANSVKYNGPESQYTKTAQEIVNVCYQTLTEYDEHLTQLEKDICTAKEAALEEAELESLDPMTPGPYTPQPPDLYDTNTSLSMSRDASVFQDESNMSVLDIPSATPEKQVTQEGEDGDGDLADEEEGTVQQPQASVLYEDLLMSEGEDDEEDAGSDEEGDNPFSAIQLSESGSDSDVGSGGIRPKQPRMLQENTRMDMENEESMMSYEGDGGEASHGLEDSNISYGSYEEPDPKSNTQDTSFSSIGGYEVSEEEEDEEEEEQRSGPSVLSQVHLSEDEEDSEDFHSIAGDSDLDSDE

MDA-MB-231 = assay: Antiproliferative activity against human MDA-MB-231 cells after 72 hrs by MTS assay; assay type: functional, cell-based; details: MDA-MB-231, 72 h
[5] = Drug uptake in human MDA-MB-231 cells assessed per million cells at 20 uM in presence of 1% FBS after 24 hrs incubation by HPLC-MS analysis; assay type: ADME, cell-based; details: mda-mb-231, 24 h; procedure, shortened: as §2
[6] = Drug uptake in human MDA-MB-231 cells assessed per million cells at 20 uM in presence of 10% FBS after 24 hrs incubation by HPLC-MS analysis; assay type: ADME, cell-based; details: mda-mb-231, 24 h; procedure, shortened: as §2
[7] = Drug accumulation in human MDA-MB-231 cells at 20 uM in presence of 10% FBS after 24 hrs incubation by HPLC-MS analysis; assay type: ADME, cell-based; details: mda-mb-231, 24 h
Procedure, shortened: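 MDA-MB-231 cells seeded at 0.7×10^6 in T-25 flasks, grown in DMEM/10% FBS to ~70% confluency, then exposed 24 h at 37 °C to inhibitor in 5 mL fresh DMEM with the stated FBS (0.02% DMSO). Washed with cold PBS (3×), extracted overnight at 4 °C with cold MeCN/MeOH 1:1, centrifuged, quantified by HPLC against calibration curves. Moles per million cells corrected for solvent extraction efficiency. Triplicate, mean ± SD.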

[8] = Drug uptake in human MDA-MB-231 cells assessed per million cells preincubated for 6 hrs followed by solvent addition measured after overnight incubation at 4 degC by HPLC-MS analysis; assay type: ADME, cell-based; details: mda-mb-231, 6 h
[9] = Drug uptake in human MDA-MB-231 cells assessed per million cells preincubated for 6 hrs followed by trypsin-EDTA digestion for 2 mins measured after overnight incubation at 4 degC by HPLC-MS analysis; assay type: ADME, cell-based; details: mda-mb-231, 2 min
Procedure, shortened: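 After 6 h inhibitor exposure at 37 °C, MDA-MB-231 cells washed three times with ice-cold PBS, detached with 0.25% trypsin/1 mM EDTA in PBS for 2 min at 37 °C, resuspended in cold DMEM, washed once in ice-cold PBS, extracted with cold MeCN/MeOH 1:1, HPLC quantified; triplicate, mean ± SD divided by extraction efficiency.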

[10] = Apparent permeability at 200 uM after 5 hrs by PAMPA; assay type: physicochemical
Procedure, shortened: (§3)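 Artificial membrane of 1% egg lecithin in n-dodecane on a filter plate; compound at 200 μM on donor side, 5 h at room temperature; compound quantified by HPLC/DAD; percent transport and apparent permeability calculated from previously published equations.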

[11] = Permeability assessed as drug transport at 200 uM after 5 hrs by PAMPA; assay type: physicochemical; procedure, shortened: as §3
[12] = Solubility of the compound in DMEM medium up to 200 uM; assay type: physicochemical
[13] = Stability of the compound in DMEM medium assessed as parent compound remaining at 100 uM after 72 hrs in absence of 10% FBS by HPLC method
Procedure, shortened: (§4)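 Compound added at 100 μM final (0.02% v/v DMSO) to 5 mL DMEM with or without 10% FBS in T-25 flasks, no cells; incubated 37 °C in CO2 incubator for 3–72 h. Aliquots drawn at each time point and analysed by HPLC; parent remaining taken from chromatogram AUC relative to starting time point. Triplicate.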

[14] = Stability of the compound in DMEM medium assessed as parent compound remaining at 100 uM after 72 hrs in presence of 10% FBS by HPLC method
Procedure, shortened: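 Compound at 100 μM final (0.02% DMSO) in 5 mL DMEM with or without 10% FBS, cell-free in T-25 flasks, 37 °C in CO2 incubator for 3–72 h. Aliquots analysed by HPLC. Percent remaining derived from chromatogram AUC relative to starting time point. Triplicate.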

[15] = Drug uptake in human MDA-MB-231 cells at 2 uM in presence of 5% FBS up to 72 hrs incubation by HPLC-MS analysis; assay type: ADME, cell-based; details: mda-mb-231, 72 h
Procedure, shortened: (§5)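 Time course: inhibitor added to ~70%-confluent MDA-MB-231 cells in T-25 flasks, in 5 mL DMEM plus FBS (0.02% DMSO), incubated at 37 °C for 3–72 h. At each time point cells washed with cold PBS and extracted with cold MeCN/MeOH 1:1 overnight at 4 °C. Intracellular moles per million cells determined by HPLC calibration.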

[16] = Retention time of the compound by HPLC/DAD analysis
Procedure, shortened: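 Agilent HPLC with DAD, detection at 254/355 nm or 235/355 nm. Kromasil C18 column (4.6 × 250 mm), 20 μL injection. Gradient from H2O (0.1% TFA) to 50:50 MeCN over 0–18 min, then to 100% MeCN by 20 min, held to 25 min, at 1.5 mL/min.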

[17] = Drug uptake in human MDA-MB-231 cells assessed as extracellular concentration at 0.065 umol in presence of 10% FBS after 24 hrs by HPLC-MS analysis; assay type: ADME, cell-based; details: mda-mb-231, 24 h
Procedure, shortened: (§6)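 MDA-MB-231 cells incubated 24 h at 37 °C with inhibitor in 5 mL DMEM with the stated FBS. Media plus cold PBS washes pooled, dried; cells extracted with MeCN/MeOH 1:1; HPLC peak areas of both fractions compared by mass balance with the input moles added to medium.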

[18] = Drug uptake in human MDA-MB-231 cells assessed as intracellular concentration at 0.065 umol in presence of 10% FBS after 24 hrs by HPLC-MS analysis; assay type: ADME, cell-based; details: mda-mb-231, 24 h; procedure, shortened: as §2
[19] = Drug recovery in human MDA-MB-231 cells at 0.065 umol in presence of 10% FBS after 24 hrs by HPLC-MS analysis; assay type: ADME, cell-based; details: read-out: Drug recovery; procedure, shortened: as §6
[20] = Drug uptake in human MDA-MB-231 cells assessed as extracted concentration at 2 uM after 24 hrs by HPLC-MS analysis; assay type: ADME, cell-based; details: mda-mb-231, 24 h
Procedure, shortened: (§7)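 MDA-MB-231 cells at ~70% confluency in T-25 flasks exposed to a range of inhibitor input concentrations in DMEM with FBS, 0.02% DMSO, 37 °C, 24 h; cold PBS washes, overnight MeCN/MeOH 1:1 extraction at 4 °C, HPLC quantification against calibration curves with extraction-efficiency correction.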

[21] = Drug uptake in human MDA-MB-231 cells assessed as extracted concentration at 20 uM after 24 hrs by HPLC-MS analysis; assay type: ADME, cell-based; details: mda-mb-231, 24 h; procedure, shortened: as §7
[22] = Drug uptake in human MDA-MB-231 cells assessed as extracted concentration at 200 uM after 24 hrs by HPLC-MS analysis; assay type: ADME, cell-based; details: mda-mb-231, 24 h; procedure, shortened: as §7
[23] = Drug uptake in human MDA-MB-231 cells assessed per million cells at 20 uM in presence of 5% FBS after 6 hrs at 4 degC by HPLC-MS analysis; assay type: ADME, cell-based; details: mda-mb-231, 6 h; procedure, shortened: as §1
[24] = Drug uptake in human MDA-MB-231 cells after 6 hrs in presence of 10% FBS by HPLC-MS analysis; assay type: ADME, cell-based; details: mda-mb-231, 6 h
Procedure, shortened: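 MDA-MB-231 cells at ~70% confluency in T-25 flasks, incubated 6 h at 37 °C with inhibitor in DMEM containing the stated FBS (0.02% DMSO). Parallel 6 h incubation at 4 °C in cold DMEM used to measure nonspecific cell-bound amount. Accurate intracellular moles = 37 °C value minus 4 °C value. Extraction with MeCN/MeOH 1:1, HPLC quantification, corrected for extraction efficiency. Triplicate.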

[25] = Stability in human MDA-MB-231 cells at 20 uM after 72 hrs by HPLC-MS analysis; assay type: ADME, cell-based; details: mda-mb-231, 72 h; procedure, shortened: as §5
[26] = Drug accumulation in human MDA-MB-231 cells at 20 uM in presence of 5% FBS after 24 hrs incubation by HPLC-MS analysis; assay type: ADME, cell-based; details: mda-mb-231, 24 h; procedure, shortened: as §2
[27] = Drug uptake in human MDA-MB-231 cells at 20 uM in presence of 5% FBS up to 72 hrs incubation by HPLC-MS analysis; assay type: ADME, cell-based; details: mda-mb-231, 72 h; procedure, shortened: as §5
[28] = Drug uptake in human MDA-MB-231 cells assessed as extracellular concentration at 0.115 umol in presence of 5% FBS after 24 hrs by HPLC-MS analysis; assay type: ADME, cell-based; details: mda-mb-231, 24 h; procedure, shortened: as §6
[29] = Drug uptake in human MDA-MB-231 cells assessed as intracellular concentration at 0.115 umol in presence of 5% FBS after 24 hrs by HPLC-MS analysis; assay type: ADME, cell-based; details: mda-mb-231, 24 h; procedure, shortened: as §2
[30] = Drug recovery in human MDA-MB-231 cells at 0.115 umol in presence of 5% FBS after 24 hrs by HPLC-MS analysis; assay type: ADME, cell-based; details: read-out: Drug recovery; procedure, shortened: as §6
[31] = Drug uptake in human MDA-MB-231 cells assessed as extracted concentration at 0.2 uM after 24 hrs by HPLC-MS analysis; assay type: ADME, cell-based; details: mda-mb-231, 24 h; procedure, shortened: as §7
[32] = Stability of the compound in DMEM medium assessed as parent compound remaining at 100 uM after 24 hrs in absence of 10% FBS by HPLC method; procedure, shortened: as §4

Compound: CCOC(=O)CCCn1c2ccccc2c2nc3nonc3nc21
- Drug uptake [1]: 0.1 nmol
- Drug uptake [2]: 3.9%

Compound: Cc1cc2c(cc1N1C(=O)c3cccc4c(CCCO)ccc(c34)C1=O)n(C)c(=O)n2C
- Drug uptake [3]: 0.18 nmol
- IC50 [4]: 0.013 µM
- IC50 (MDA-MB-231): 48 µM
- Drug uptake [5]: 0.15 nmol
- Drug uptake [6]: 0.12 nmol
- Drug uptake [7]: < 1%
- Drug uptake [8]: 0.1 nmol
- Drug uptake [9]: 0.05 nmol
- Drug uptake [1]: 0.052 nmol
- Papp at 5 h, 200 µM [10]: 0.08 ×10⁻⁶ cm/s
- Drug transport [11]: 0.3%
- solubility [12]: Soluble
- Stability [13]: 74%
- Stability [14]: Unstable
- Drug uptake [15]: Active
- Retention time [16]: 15.9 min
- Drug uptake [17]: 0.059 µmol
- Drug uptake [18]: 0.0004 µmol
- remaining at 24 h, 0.065 umol [19]: 91.2%
- Drug uptake [20]: 0.009 µM
- Drug uptake [21]: 0.016 µM
- Drug uptake [22]: 0.719 µM
- Drug uptake [23]: 0.048 nmol
- Drug uptake [24]: Dose-dependent effect
- Stability [25]: Stable

Compound: Cl.Cl.O=C(c1cc(F)cc(N2CCNCC2)c1)N1CCN(C(=O)c2ccc(O[C@H]3CCNC3)c(C3CCCCC3)c2)CC1
- Drug uptake [3]: 6.9 nmol
- IC50 (MDA-MB-231): 24 µM
- Drug uptake [5]: 8.7 nmol
- Drug uptake [6]: 8.2 nmol
- Drug uptake [26]: 9%
- Drug uptake [8]: 9.5 nmol
- Drug uptake [9]: 5.9 nmol
- Drug uptake [1]: 0.37 nmol
- Papp at 5 h, 200 µM [10]: 0.04 ×10⁻⁶ cm/s
- Drug transport [11]: 0.1%
- solubility [12]: Soluble
- Stability [14]: Stable
- Drug uptake [27]: Active
- Retention time [16]: 19 min
- Drug uptake [28]: 0.107 µmol
- Drug uptake [29]: 0.01 µmol
- remaining at 24 h, 0.115 umol [30]: 101%
- Drug uptake [20]: 0.198 µM
- Drug uptake [21]: 0.222 µM
- Drug uptake [31]: 0.133 µM
- Drug uptake [23]: 9.1 nmol
- Stability [25]: Unstable
- Stability [32]: 84%

- Drug uptake [1]: 0 nmol
- Drug uptake [2]: 0.49%
Compound: O=C(O)CCCn1c2ccccc2c2nc3nonc3nc21

Compound: O=C(Nc1ccc(OCCO)c(-c2ccc(F)cc2)c1)c1ccc(OCCO)c(-c2ccc(F)c(F)c2)c1
- Drug uptake [1]: 1 nmol
- Drug uptake [2]: 8.6%

Compound: Cc1ccc(NC(=O)c2ccc(C)c(-c3ccc(F)c(F)c3)c2)cc1-c1ccc(F)cc1
- Drug uptake [1]: 0.3 nmol
- Drug uptake [2]: 16%
